# Compound activity from PubChem BioAssay.
# miR122 inh: miR-122 Renilla sensor signal increase in Huh7, primary screen, miR-122 inhibitor project, cell-based, single point, plate reader | Huh7 miR-122 Renilla luciferase sensor, 48 h; neutral wells = 0, positive control = 100 | activation (reporter increase), % at 12.5 µM | hit rate 0.3% among 340,000 | AID 602342, 2012;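 active = mean replicate activation score at least 90 and every replicate individually at or above 90; inconclusive = only one of the two criteria met; inactive = neither criterion met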;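 also: higher luciferase means less miR-122 activity so hits act as miR-122 inhibitors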
# E-selectin induc: E-selectin induction in HUVECs, primary screen, imaging, HUVEC, immunofluorescence imaging, single point; hit rate 0.37% among 260,000; AID 686992, 2013; activation, % at 7.58 µM; P16581; normalized: neutral wells 0, TNF-alpha wells 100;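 active = mean E-selectin-positive cell signal at least 10% of the positive control, reached in at least 60% of replicates, without over 20% cell loss; inconclusive = no rule given, readout overlaps actives, possibly toxicity-flagged; inactive = the rest, including those meeting only one limit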
# Target sequence (P16581 whole entry, looked up): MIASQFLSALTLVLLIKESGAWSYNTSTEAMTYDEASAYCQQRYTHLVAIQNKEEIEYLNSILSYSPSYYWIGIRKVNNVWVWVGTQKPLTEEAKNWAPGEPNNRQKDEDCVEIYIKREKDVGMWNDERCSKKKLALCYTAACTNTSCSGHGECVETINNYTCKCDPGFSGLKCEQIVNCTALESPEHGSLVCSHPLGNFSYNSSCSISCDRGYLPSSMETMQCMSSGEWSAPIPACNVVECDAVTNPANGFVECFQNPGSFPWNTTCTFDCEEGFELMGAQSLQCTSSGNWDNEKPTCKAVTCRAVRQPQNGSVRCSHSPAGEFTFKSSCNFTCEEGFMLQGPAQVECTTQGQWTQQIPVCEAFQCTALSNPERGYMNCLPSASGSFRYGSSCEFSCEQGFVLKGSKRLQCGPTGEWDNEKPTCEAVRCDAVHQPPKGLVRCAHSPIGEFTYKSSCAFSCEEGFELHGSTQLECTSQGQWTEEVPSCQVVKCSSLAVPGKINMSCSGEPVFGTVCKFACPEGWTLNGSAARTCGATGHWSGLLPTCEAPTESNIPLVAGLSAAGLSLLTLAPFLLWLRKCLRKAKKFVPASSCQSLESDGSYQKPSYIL
#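 assay system = HUVEC, human umbilical vein endothelial cells | input = 3,000 HUVEC seeded per well | medium = EGM-2 growth medium on 0.1% gelatin-coated wells | dosing = one compound dose added by pin transfer | signal = immunofluorescence imaging | read-out basis = % PE-positive cells | control set = TNF-alpha, DMSO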
# DENV2 CPE: inhibitors of DENV2 cytopathic effect, primary screen, cell-based, plate reader, single concentration. AID 651640, 2012. DENV2-infected cells, cytopathic effect rescue. CPE inhibition, % at 9.99 µM. hit rate 1.7% among 350,000; in the data active = CPE inhibition above about 20%, passing the limit was not always enough; inconclusive = no clear call, values can overlap the other calls; tested in BHK-21 cells;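 also: 0% = median of neutral control wells and 100% = median of positive control wells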
# rRNA inh HTS: reduced GFP signal of wild-type E. coli, primary screen, bacterial rRNA inhibitor project, GFP/RFP fluorescence, OD600, single point; E. coli WT GFP vs humanized-ribosome RFP mutants, 24 h; stronger effect = lower value; DMSO median 0, no signal -100; GFP signal change (wild-type ribosome), % (concentration not given with the values); hit rate 1.6% among 350,000;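 active = significant combined selectivity score with lowered wild-type GFP, culture density cut under 30%, mutant RFP and density less affected; inactive = any of these conditions unmet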
# Cneo AK release: Cryptococcus neoformans cell lysis inducers, primary screen, AK release luminescence, single concentration | lysis activity, % at 15 µM | AID 651654, 2012 | C. neoformans lysis, adenylate kinase release luminescence, 4 h; normalised: neutral wells 0, clomiphene wells 100 | hit rate 0.2% among 360,000;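 active = mean lysis activity across replicates of at least 80%, whatever share of replicates individually reach that level; inactive = mean lysis activity below 80%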
#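 Signal: Adenylate kinase release luminescence | Assay system: Log-phase Cryptococcus neoformans yeast cells | Input: Cells at 5 × 10^6 per mL | Buffer or medium: Fresh YPD growth medium | Compound: Single dose | Schedule: Static 4 h at 37 °C with compound, 1 h detection | Controls: Clomiphene | Read-out: Luminescence rise reflecting yeast cell lysis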
# An asterisk follows results filed as active; ? = inconclusive; . = no result given; ! = not confirmed by another sample; [ ] = remark or other dose. Rows were chosen to be rich in hits. Some 3.1% of all compounds tested hit in one or more screens of this group.
SMILES,miR122 inh,E-selectin induc,DENV2 CPE,rRNA inh HTS,Cneo AK release
CCc1ccc(S(=O)(=O)Nc2ccc(Cl)cn2)cc1,178.0*,0.3,3.4,13.2,1.6
COc1ccc2c3c(n(C)c2c1)[C@@H](CO)N(C(=O)NC1CCCC1)CC31CCN(C)CC1,.,-0.1,-7.7,3.9,.
COc1ccc(S(=O)(=O)N(C)C[C@H]2Oc3ccc(NC(=O)Nc4ccc(F)cc4)cc3C(=O)N([C@H](C)CO)C[C@H]2C)cc1,101.2*[16.7 µM],-0.2,-6.0,-1.4,5.9
Cc1cccc(Nc2nc(-c3ccc(F)cc3)cs2)n1,-1.1,.,0.3,-18.1*,3.3
Cc1ccc(S(=O)(=O)N2CCN(C(=O)COC(=O)c3nc(Cl)ccc3Cl)CC2)c(C)c1,10.3,2.7,-1.3,-2.3,-0.8
O=C(Nc1ccc2nc3n(c(=O)c2c1)CCCC3)c1ccccc1F,-9.0,-0.1,38.6*,6.1,-0.9
Cn1c(N)c(C(=O)COC(=O)c2cccc(S(=O)(=O)NCc3ccccc3)c2)c(=O)n(C)c1=O,4.4,8.5,3.5,-49.7,-3.0
CC(=O)NC(=S)Nc1sc2c(c1C(N)=O)CCC(C)C2 (stereo not drawn),.,.,1.1,-27.6*,.
C[C@@H]1CN([C@@H](C)CO)C(=O)c2cc(NS(=O)(=O)c3cn(C)cn3)ccc2O[C@@H](C)CCCCO[C@H]1CN(C)Cc1ccncc1,9.0[16.7 µM],0.1,69.9*,-2.7,-1.1
C[C@@H]1CCCCO[C@@H](CN(C)S(=O)(=O)c2ccc(Cl)cc2)[C@H](C)CN([C@@H](C)CO)C(=O)c2cc(NS(=O)(=O)c3ccccc3)ccc2O1,.,-0.1,7.8,-1.8,.
COc1ccc(CN(C)C[C@@H]2Oc3ccc(NS(C)(=O)=O)cc3CC(=O)N([C@H](C)CO)C[C@H]2C)cc1,0.8[16.7 µM],.,-4.3,-0.2,97.1*
Cc1cc(C)nc(NC(=O)/C=C/c2cccs2)c1,7.4,.,-4.5,-26.6*,-1.7
CC(C)c1ccc(/C=C/C(=O)N2CCCCCC2)cc1,.,0.1,6.1,-25.9*,.
N=C1SCC(=O)N1c1ncc(Cc2ccc(F)cc2)s1,0.7,.,-5.9,-47.5*,15.4
Cc1ccc(-c2csc(N3C(=N)SCC3=O)n2)cc1,.,.,-0.3,1.5,.
CCCNC(=O)N1CC(=O)N2[C@H](C1)[C@@H](c1ccc(-c3ccccc3)cc1)[C@@H]2CO,.,.,.,1.1,.
COC(=O)C1=C(C(=O)OC)[C@@H]2Nc3ccccc3[C@@]23C[C@@H](C(=O)OC)N(C(=O)c2cccs2)C3=N1,.,12.7,67.6*,3.2,-0.9
N#Cc1ccc(-c2ccc([C@@H]3[C@@H](CO)N4C(=O)CN(C(=O)Cc5ccccc5)C[C@H]34)cc2)cc1,.,-0.1,-0.8,-4.0,.
CCOc1ccc(OCCC(=O)OCC(=O)c2c(N)n(CC(C)C)c(=O)n(C)c2=O)cc1,-7.9,-0.1,-0.1,-17.4*,-1.0
C[C@@H]1CN([C@@H](C)CO)C(=O)c2cccc(NC(=O)Nc3ccccc3)c2O[C@@H]1CN(C)S(=O)(=O)c1ccccc1,-5.6[16.7 µM],-3.2,1.7,-2.6,-4.3
O=C(CSc1cccc2cccnc12)N/N=C/c1cccc(O)c1,.,6.9,11.7,.,.
CCCNC(=O)[C@@H]1[C@@H](CO)[C@@H]2Cn3c(ccc(C4=CCCC4)c3=O)[C@@H]2N1CCC,1.9[16.7 µM],1.0,7.6,-0.9,0.2
CCS(=O)(=O)Nc1ccc2c(c1)C(=O)N(C)C[C@@H](OC)[C@@H](C)CN(Cc1ccccn1)[C@@H](C)CO2,.,-0.1,4.1,0.2,.
N#Cc1cccc(-c2ccc3c(c2)[C@@H]2[C@@H](CCN2S(=O)(=O)c2ccccc2F)[C@H](CO)N3)c1,0.1[16.7 µM],-0.7,-4.7,-36.1,-4.5
CCC(=O)NC[C@@H]1[C@@H](c2ccc(-c3ccc(OC)cc3)cc2)[C@@H](CO)N1C(C)=O,.,0.1,42.1*,-0.4,.
CC(C)NC(=O)N(C)C[C@H]1Oc2cc(-c3cncnc3)ccc2S(=O)(=O)N([C@@H](C)CO)C[C@@H]1C,-5.0[16.7 µM],0.0,7.2,5.2,-1.0
C/C=C/c1ccc([C@H]2[C@H]3CN(S(=O)(=O)c4cccc(F)c4)CC(=O)N3[C@H]2CO)cc1,.,0.7,30.2*,2.3,.
